# Source: ChEMBL document CHEMBL4376883, “Discovery and Optimization of Small Molecules Targeting the Protein-Protein Interaction of Heat Shock Protein 90 (Hsp90) and Cell Division Cycle 37 as Orally Active Inhibitors for the Treatment of Colorectal Cancer” (J Med Chem, 2020)
# Activity calls are given as the source filed them. No cut-off for these calls is given here.
# Columns and labels:
# [1] = Toxicity in human HCT116 cells xenografted BALB/c mouse assessed as effect on kidney at 40 to 80 mg/kg, po administered once daily for 21 days measured post-last dose by H and E staining-based imaging analysis; format: organism-based; details: in vivo, 504 h
# In short: (§1)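 Same xenograft model in BALB/c nude mice with oral daily dosing at 40 or 80 mg/kg in 5% DMSO/saline for 21 days. After sacrifice, organs were fixed in 4% formaldehyde, paraffin-embedded, sectioned at 4 μm and H&E-stained for light-microscopy imaging.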
# [2] = Toxicity in human HCT116 cells xenografted BALB/c mouse assessed as effect on spleen at 40 to 80 mg/kg, po administered once daily for 21 days measured post-last dose by H and E staining-based imaging analysis; format: organism-based; details: in vivo, 504 h; in short: as §1
# [3] = Toxicity in human HCT116 cells xenografted BALB/c mouse assessed as body weight loss at 40 to 80 mg/kg, po administered once daily for 21 days measured at 3 days interval during compound dosing; format: organism-based; details: in vivo
# In short: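 BALB/c nude mice (6 weeks old) carried flank HCT116 xenografts (1×10^7 cells with Matrigel, 3:1). Dosing started at mean tumor volume 125 mm³: oral 40 or 80 mg/kg daily for 21 days, vehicle 0.9% saline with 5% DMSO. Body weight was recorded every 3 days; n = 6.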
# [4] = Toxicity in human HCT116 cells xenografted BALB/c mouse assessed as effect on lung at 40 to 80 mg/kg, po administered once daily for 21 days measured post-last dose by H and E staining-based imaging analysis; format: organism-based; details: in vivo, 504 h; in short: as §1
# [5] = Toxicity in human HCT116 cells xenografted BALB/c mouse assessed as effect on heart at 40 to 80 mg/kg, po administered once daily for 21 days measured post-last dose by H and E staining-based imaging analysis; format: organism-based; details: in vivo, 504 h; in short: as §1
# [6] = Toxicity in human HCT116 cells xenografted BALB/c mouse assessed as effect on liver at 40 to 80 mg/kg, po administered once daily for 21 days measured post-last dose by H and E staining-based imaging analysis; format: organism-based; details: in vivo, 504 h; in short: as §1
# Heat shock protein HSP90 [7] = target: T1, Heat shock protein HSP90 (Homo sapiens, UniProt P07900+P08238); test: Binding affinity to recombinant […] HSP90 N-terminal domain (9 to 236 residues) (unknown origin) expressed in Escherichia coli BL21 (DE3) at 100 uM by STD NMR spectra analysis
# In short: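 STD NMR: 100 µM compound with 5 µM Hsp90 in 20 mM sodium phosphate, 150 mM NaCl, 5% DMSO, pH 7.4. Three independent experiments.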
# Mus musculus [8] = test: In vivo inhibition of HSP90-CDC37 protein-protein interaction in human HCT116 cells xenografted BALB/c mouse assessed as reduction in CDK4 level at 80 mg/kg, po administered once daily for 21 days measured post-last dose by immunohistochemical analysis; format: functional, organism-based
# In short: (§2)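 Tumours from the 21-day daily oral xenograft study (40 or 80 mg/kg) were formalin-fixed and cut into 4 µm paraffin sections. Peroxidase quenched with 3% H₂O₂; antigen retrieval by boiling in 10 mM citrate, pH 6.0. Blocked with 3% BSA; anti-CDK4 at 4 °C overnight; secondary 20 min at 37 °C. DAB detection, haematoxylin counterstain, viewed at 200×.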
# Heat shock protein HSP90 [9] = target: T1, Heat shock protein HSP90; test: Binding affinity to recombinant full-length 15N-labelled HSP90 N-terminal domain (9 to 236 residues) (unknown origin) expressed in Escherichia coli BL21 (DE3) at 250 to 500 uM by 15N 1H HSQC spectra analysis
# [10] = target: T2, Heat shock protein HSP 90-beta/Hsp90 co-chaperone Cdc37 (Homo sapiens) (UniProt P08238+Q16543); test: Inhibition of His-tagged HSP90/GST-tagged Cdc37 (unknown origin) protein-protein interaction at 100 uM measured after 1 hr by HTRF assay relative to control; format: protein-complex assay
# In short: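 His-Hsp90 and GST-Cdc37 were premixed at a final 80 nM in PBS with 200 mM KF, pH 7.4. Compound was added and the mix incubated 1 h at 37 °C, then read by HTRF. Inhibition rate was taken at 100 μM compound.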
# HCT-116 [11] = test: Antitumor activity against human HCT116 cells xenografted in BALB/c mouse assessed as tumor growth inhibition at 40 mg/kg, po administered once daily for 21 days; format: functional, organism-based
# In short: (§3)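 1×10^7 HCT116 cells mixed 3:1 with Matrigel were injected into the flanks of 6-week-old BALB/c nude mice, which were randomised into groups. Dosing started at mean tumour volume 125 mm³: daily oral gavage for 21 days in 0.9% saline with 5% DMSO at 40 or 80 mg/kg. Tumour volume measured daily by calipers (length×width²/2); n = 6. Tumours fixed in 4% formaldehyde, paraffin-embedded, 4 µm H&E sections.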
# Heat shock protein HSP90 [12] = target: T1, Heat shock protein HSP90; test: Binding affinity to recombinant […] HSP90 N-terminal domain (9 to 236 residues) (unknown origin) expressed in Escherichia coli BL21 (DE3) at 200 uM by NMR spectra analysis
# Heat shock protein HSP90 [13] = target: T1, Heat shock protein HSP90; test: Binding affinity to recombinant […] HSP90 N-terminal domain (9 to 236 residues) (unknown origin) expressed in Escherichia coli BL21 (DE3) assessed as change in melting temperature by SYPRO dye based thermal shift assay
# In short: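 Hsp90 N-terminal domain (10 µM) mixed with compound at 200, 100, 50 or 10 µM in 1× PBS, pH 8.0, with 6× SYPRO Orange. Heated from room temperature to 99 °C at 1 °C/min; fluorescence read at 492 nm excitation and 610 nm emission.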
# HCT-116 [14] = test: Antitumor activity against human HCT116 cells xenografted in BALB/c mouse assessed as reduction in tumor cells at 80 mg/kg, po administered once daily for 21 days measured post-last dose by H and E staining-based imaging analysis; format: functional, organism-based; in short: as §3
# HCT-116 [15] = test: Antitumor activity against human HCT116 cells xenografted in BALB/c mouse assessed as reduction in tumor cells at 40 mg/kg, po administered once daily for 21 days measured post-last dose by H and E staining-based imaging analysis; format: functional, organism-based; in short: as §3
# Mus musculus [16] = test: In vivo inhibition of HSP90-CDC37 protein-protein interaction in human HCT116 cells xenografted BALB/c mouse assessed as reduction in CDK4 level at 40 mg/kg, po administered once daily for 21 days measured post-last dose by immunohistochemical analysis; format: functional, organism-based; in short: as §2
# [17] = target: Heat shock protein HSP 90-alpha (Homo sapiens, UniProt P07900); test: Binding affinity to recombinant human full-length HSP90alpha by surface plasmon resonance analysis
# [18] = target: T2, Heat shock protein HSP 90-beta/Hsp90 co-chaperone Cdc37 (Homo sapiens); test: Inhibition of HSP90-CDC37 protein-protein interaction in human HCT116 cells up to 1 uM measured after 12 hrs by coimmunoprecipitation-based Western blot assay; format: cell-based
# In short: (§4)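 HCT116 cells grown to ~90% confluence in 10 cm dishes, exposed to compound or DMSO for 12 h, then washed with ice-cold PBS and lysed in RIPA buffer (50 mM Tris, 150 mM NaCl, 1% NP-40, protease inhibitors, pH 7.4) for 1 h on ice. Hsp90 was immunoprecipitated with protein A/G magnetic beads over 3 h. Western blots probed Hsp90, Cdc37 and CDK4.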
# Heat shock protein HSP90 [19] = target: T1, Heat shock protein HSP90; test: Inhibition of recombinant full-length HSP90 ATPase activity N-terminal domain (9 to 236 residues) (unknown origin) expressed in Escherichia coli BL21 (DE3) measured after 1 hr by ADP hunter plus assay
# [20] = tested on: Heat shock protein HSP 90-alpha (Homo sapiens), P07900 [E47A]; test: Binding affinity to recombinant […] HSP90 E47A mutant N-terminal domain (9 to 236 residues) (unknown origin) expressed in Escherichia coli BL21 (DE3) at 200 uM by NMR spectra analysis
# Heat shock protein HSP90 [21] = target: T1, Heat shock protein HSP90; test: Binding affinity to HSP90 in human HCT116 cells assessed as change in melting temperature measured after 12 hrs by CETSA; format: cell-based
# In short: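 HCT116 cells near 90% confluence were treated 12 h with 20 µM compound or DMSO, then washed and resuspended in PBS. Aliquots heated 3 min at 37–75 °C, freeze-thawed three times in liquid nitrogen and centrifuged. Hsp90 detected by Western blot with β-actin reference; Tm taken from band grey levels. Three independent experiments.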
# Mus musculus [22] = test: In vivo inhibition of HSP90-CDC37 protein-protein interaction in human HCT116 cells xenografted BALB/c mouse assessed as reduction in CDK4 level at 40 to 80 mg/kg, po administered once daily for 21 days measured post-last dose by immunohistochemical analysis; format: functional, organism-based; in short: as §2
# HCT-116 [23] = test: Antitumor activity against human HCT116 cells xenografted in po dosed BALB/c mouse assessed as tumor growth inhibition administered once daily for 21 days; format: functional, organism-based; in short: as §3
# [24] = tested on: Heat shock protein HSP 90-alpha (Homo sapiens), P07900 [Q133A]; test: Binding affinity to recombinant […] HSP90 Q133A mutant N-terminal domain (9 to 236 residues) (unknown origin) expressed in Escherichia coli BL21 (DE3) at 200 uM by NMR spectra analysis
# HCT-116 [25] = test: Antitumor activity against human HCT116 cells xenografted in BALB/c mouse assessed as reduction in tumor cells at 40 to 80 mg/kg, po administered once daily for 21 days measured post-last dose by H and E staining-based imaging analysis; format: functional, organism-based; in short: as §3
# [26] = tested on: Heat shock protein HSP 90-alpha (Homo sapiens), P07900 [R46A]; test: Binding affinity to recombinant […] HSP90 R46A mutant N-terminal domain (9 to 236 residues) (unknown origin) expressed in Escherichia coli BL21 (DE3) at 200 uM by NMR spectra analysis
# [27] = target: T2, Heat shock protein HSP 90-beta/Hsp90 co-chaperone Cdc37 (Homo sapiens); test: Inhibition of HSP90-CDC37 protein-protein interaction in human HCT116 cells measured after 12 hrs by coimmunoprecipitation-based Western blot assay; format: cell-based; in short: as §4
# [28] = target: T2, Heat shock protein HSP 90-beta/Hsp90 co-chaperone Cdc37 (Homo sapiens); test: Inhibition of HSP90-CDC37 protein-protein interaction in human HCT116 cells assessed as reduction in CDK4 expression up to 10 uM measured after 12 hrs by coimmunoprecipitation-based Western blot assay; format: cell-based; in short: as §4
SMILES,Activity [1],Activity [2],Activity [3],Activity [4],Activity [5],Activity [6],Activity (Heat shock protein HSP90 [7]),inhibition [10],Activity (Heat shock protein HSP90 [12]),ΔTm (Heat shock protein HSP90 [13]),also measured
Cc1cc(C)c(S(=O)(=O)N(CC(=O)O)c2ccc(Nc3ccnc(N4CCNCC4)n3)cc2)c(C)c1.Cl,Non-Toxic,Non-Toxic,Non-Toxic,Non-Toxic,Non-Toxic,Non-Toxic,–,–,–,–,–
Cc1cc(C)c(S(=O)(=O)N(CC(=O)O)c2ccc(Nc3ccnc(N4CCCC4)n3)cc2)c(C)c1,–,–,–,–,–,–,Active,72.6%,Active,2.13 °C,inhibition (Mus musculus [8]): Active; Activity (Heat shock protein HSP90 [9]): Active; TGI (HCT-116 [11]): inactive; Activity (HCT-116 [14]): Active; Activity (HCT-116 [15]): inactive; inhibition (Mus musculus [16]): inactive
Cc1cc(C)c(S(=O)(=O)N(CC(=O)O)c2ccc(Nc3ccnc(N4CCCC4)n3)cc2)c(C)c1.[Cl-].[Na+],Non-Toxic,Non-Toxic,Non-Toxic,Non-Toxic,Non-Toxic,Non-Toxic,–,–,–,–,–
Cc1cc(C)n(-c2nc(NN)nc(Nc3ccc(Cl)c(C(F)(F)F)c3)n2)n1,–,–,–,–,–,–,–,–,–,–,Kd [17]: 4.98 µM
CC(C)c1cc(C(=O)N2Cc3ccc(CN4CCN(C)CC4)cc3C2)c(O)cc1O [ONALESPIB],–,–,–,–,–,–,–,–,–,–,inhibition [18]: inactive; IC50 (Heat shock protein HSP90 [19]): 0.15 µM
Cc1cc(C)c(S(=O)(=O)N(CC(=O)O)c2ccc(Nc3ccnc(N4CCNCC4)n3)cc2)c(C)c1,–,–,–,–,–,–,Active,97.4%,Active,4.75 °C,Activity [20]: inactive; ΔTm (Heat shock protein HSP90 [21]): 6.39 °C; inhibition (Mus musculus [22]): Active; TGI (HCT-116 [23]): Dose-dependent effect; Activity [24]: Active; Activity (HCT-116 [25]): Active; Activity [26]: Active; inhibition [27]: Dose-dependent effect; inhibition [28]: Active
